Laboratory results reported in ChEMBL document CHEMBL3259540, “Design, synthesis and molecular docking studies of novel N-benzenesulfonyl-1,2,3,4-tetrahydroisoquinoline-based triazoles with potential anticancer activity” (Eur J Med Chem, 2014).

How the values were obtained:
[1] = tested on: Vero; test: Cytotoxicity against african green monkey Vero cells after 4 days by GFP detection method; format: cell-based; details: Chlorocebus sabaeus, 96 h
Method in brief: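 Cells at 3.3 × 10^4 cells/mL were added to compounds prediluted in 0.5% DMSO. Plates were incubated 4 days at 37 °C in 5% CO2, and GFP fluorescence was read from the plate bottom.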

[2] = Cytotoxicity against human MOLT3 cells after 48 hrs by XTT assay; details: MOLT-3, 48 h
[3] = Cytotoxicity against human HuCCa1 cells after 48 hrs by MTT assay; format: functional, cell-based; details: HuCC-A1, 48 h
Method in brief: (§1)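 Adherent cells seeded at 10,000–20,000 per well and held 24 h at 37 °C in 5% CO2. Serial dilutions of compound were then added, with etoposide and/or doxorubicin as positive controls and DMSO as negative control. After 48 h of continuous exposure, survival was read by MTT. IC50 was the concentration giving 50% growth inhibition relative to the DMSO control.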

[4] = tested on: HepG2; test: Cytotoxicity against human HepG2 cells after 48 hrs by MTT assay; format: functional, cell-based; details: HepG2, 48 h; method in brief: as §1
[5] = tested on: A549; test: Cytotoxicity against human A549 cells after 48 hrs by MTT assay; format: functional, cell-based; details: A549, 48 h; method in brief: as §1
[6] = tested on: HepG2; test: Ratio of etoposide IC50 to compound IC50 for human HepG2 cells after 48 hrs by MTT assay; format: functional
[7] = tested on: HepG2; test: Ratio of doxorubicin IC50 to compound IC50 for human HepG2 cells after 48 hrs by MTT assay; format: functional

SMILES	IC50 [1]	IC50 [2]	IC50 [3]	IC50 [4]	IC50 [5]	Ratio IC50 [6]	Ratio IC50 [7]
O=S(=O)(c1ccc(-n2cc(CO)nn2)cc1)N1CCc2ccccc2C1	> 50 µg/mL	> 50 µg/mL	51.4 µM	> 50 µg/mL	> 50 µg/mL	–	–
O=S(=O)(c1ccc(-n2cc(COc3ccccc3)nn2)cc1)N1CCc2ccccc2C1	> 50 µg/mL	> 50 µg/mL	> 50 µg/mL	6.5 µM	> 50 µg/mL	–	–
O=S(=O)(c1ccc(-n2cc(COc3ccc4ccccc4c3)nn2)cc1)N1CCc2ccccc2C1	> 50 µg/mL	> 50 µg/mL	> 50 µg/mL	60.5 µM	> 50 µg/mL	–	–
Cc1ccccc1OCc1cn(-c2ccc(S(=O)(=O)N3CCc4ccccc4C3)cc2)nn1	> 50 µg/mL	> 50 µg/mL	> 50 µg/mL	> 50 µg/mL	66.3 µM	–	–
Cc1ccc(OCc2cn(-c3ccc(S(=O)(=O)N4CCc5ccccc5C4)cc3)nn2)cc1	> 50 µg/mL	> 50 µg/mL	> 50 µg/mL	> 50 µg/mL	> 50 µg/mL	–	–
CC(=O)c1ccccc1OCc1cn(-c2ccc(S(=O)(=O)N3CCc4ccccc4C3)cc2)nn1	> 50 µg/mL	21.9 µM	30.2 µM	19.1 µM	14.9 µM	–	–
COC(=O)c1ccccc1OCc1cn(-c2ccc(S(=O)(=O)N3CCc4ccccc4C3)cc2)nn1	4.98 µM	18.6 µM	0.63 µM	12.4 µM	0.57 µM	–	–
O=Cc1ccc(OCc2cn(-c3ccc(S(=O)(=O)N4CCc5ccccc5C4)cc3)nn2)cc1	> 50 µg/mL	> 50 µg/mL	> 50 µg/mL	5.27 µM	59.1 µM	–	–
O=c1cc(OCc2cn(-c3ccc(S(=O)(=O)N4CCc5ccccc5C4)cc3)nn2)c2ccccc2o1	28.6 µM	80.8 µM	24.8 µM	> 50 µg/mL	25.3 µM	–	–
COc1cc2c(cc1OC)CN(S(=O)(=O)c1ccc(-n3cc(CO)nn3)cc1)CC2	> 50 µg/mL	> 50 µg/mL	72 µM	31.8 µM	41 µM	–	–
COc1cc2c(cc1OC)CN(S(=O)(=O)c1ccc(-n3cc(COc4ccccc4)nn3)cc1)CC2	> 50 µg/mL	> 50 µg/mL	> 50 µg/mL	2.57 µM	> 50 µg/mL	–	–
COc1cc2c(cc1OC)CN(S(=O)(=O)c1ccc(-n3cc(COc4ccc5ccccc5c4)nn3)cc1)CC2	> 50 µg/mL	36.4 µM	> 50 µg/mL	1.26 µM	> 50 µg/mL	–	–
COc1cc2c(cc1OC)CN(S(=O)(=O)c1ccc(-n3cc(COc4ccccc4C)nn3)cc1)CC2	> 50 µg/mL	> 50 µg/mL	39.7 µM	1.48 µM	27.2 µM	–	–
COc1cc2c(cc1OC)CN(S(=O)(=O)c1ccc(-n3cc(COc4ccc(C)cc4)nn3)cc1)CC2	> 50 µg/mL	> 50 µg/mL	> 50 µg/mL	0.56 µM	> 50 µg/mL	53.9	1.4
COc1cc2c(cc1OC)CN(S(=O)(=O)c1ccc(-n3cc(COc4ccccc4C(C)=O)nn3)cc1)CC2	37.2 µM	> 50 µg/mL	> 50 µg/mL	> 50 µg/mL	> 50 µg/mL	–	–
COC(=O)c1ccccc1OCc1cn(-c2ccc(S(=O)(=O)N3CCc4cc(OC)c(OC)cc4C3)cc2)nn1	2.82 µM	11.7 µM	4.79 µM	3.37 µM	8.43 µM	–	–
COc1cc2c(cc1OC)CN(S(=O)(=O)c1ccc(-n3cc(COc4ccc(C=O)cc4)nn3)cc1)CC2	> 50 µg/mL	34.1 µM	31.1 µM	12.5 µM	31.8 µM	–	–
COc1cc2c(cc1OC)CN(S(=O)(=O)c1ccc(-n3cc(COc4ccc([N+](=O)[O-])cc4)nn3)cc1)CC2	> 50 µg/mL	> 50 µg/mL	> 50 µg/mL	> 50 µg/mL	> 50 µg/mL	–	–
COc1cc2c(cc1OC)CN(S(=O)(=O)c1ccc(-n3cc(COc4cc(C=O)ccc4OC)nn3)cc1)CC2	> 50 µg/mL	5.82 µM	76.2 µM	41.4 µM	31.9 µM	–	–
COc1cc2c(cc1OC)CN(S(=O)(=O)c1ccc(-n3cc(COc4ccc(C=O)cc4OC)nn3)cc1)CC2	> 50 µg/mL	5.5 µM	40 µM	> 50 µg/mL	> 50 µg/mL	–	–
COc1cccc2c1C(=O)c1c(O)c3c(c(O)c1C2=O)C[C@@](O)(C(=O)CO)C[C@@H]3O[C@H]1C[C@H](N)[C@H](O)[C@H](C)O1 [DOXORUBICIN]	–	–	0.83 µM	–	–	–	–
Cc1c2ccncc2c(C)c2c1[nH]c1ccccc12 [ELLIPTECINE]	1.94 µM	–	–	–	–	–	–
COc1cc([C@@H]2c3cc4c(cc3[C@@H](O[C@@H]3O[C@@H]5CO[C@@H](C)O[C@H]5[C@H](O)[C@H]3O)[C@H]3COC(=O)[C@H]23)OCO4)cc(OC)c1O [ETOPOSIDE]	–	0.051 µM	–	–	–	–	–
